What was measured:
[1] = target: GABA-A receptor; alpha-1/beta-3/gamma-2 (Homo sapiens) (UniProt P14867+P18507+P28472); assay: Efficacy for human GABA-A receptor alpha-1-beta-3-gamma-2 subunits expressed in mammalian fibroblast L(tk-)cells; type: cell-based
[2] = target: T1, Gamma-aminobutyric acid receptor subunit alpha-5 (Mus musculus) (UniProt Q8BHJ7); assay: In vivo [3H]L-655708 binding to mouse GABA-A receptor alpha-5 subunit at 3 mg/kg ip dose; type: organism-based; parameters: dose 3 mg/kg
T1 sequence (whole entry): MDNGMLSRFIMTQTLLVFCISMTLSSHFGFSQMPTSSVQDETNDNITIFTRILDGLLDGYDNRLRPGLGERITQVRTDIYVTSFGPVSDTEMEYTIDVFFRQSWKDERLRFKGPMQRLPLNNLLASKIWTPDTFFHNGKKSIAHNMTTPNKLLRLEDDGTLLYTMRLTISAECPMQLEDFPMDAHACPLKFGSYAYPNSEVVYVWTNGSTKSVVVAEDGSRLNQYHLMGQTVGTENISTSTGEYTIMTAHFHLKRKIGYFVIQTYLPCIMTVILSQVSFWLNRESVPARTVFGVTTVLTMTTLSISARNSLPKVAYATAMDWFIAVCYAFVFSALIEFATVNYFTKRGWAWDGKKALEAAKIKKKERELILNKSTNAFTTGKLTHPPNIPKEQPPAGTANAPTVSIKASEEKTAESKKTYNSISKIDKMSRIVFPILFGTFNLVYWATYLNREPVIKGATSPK
In short: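 Mice were dosed ip at 10 mL/kg in 70% PEG 300. Controls were vehicle (total binding) and 5 mg/kg bretazenil (nonspecific). [3H]L-655,708 (11 µCi/mL, 1 mL/kg) was given iv 1 min before killing, 30 min after drug. Forebrain was homogenized in ice-cold 10 mM KH2PO4/100 mM KCl pH 7.4, filtered and counted by scintillation. Occupancy = 100 − (drug/vehicle specific binding)×100.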

[3] = target: T2, GABA-A receptor; alpha-5/beta-3/gamma-2 (Homo sapiens) (UniProt P18507+P28472+P31644); assay: Efficacy for GABA-A receptor alpha-5-beta-3-gamma-2 subunits expressed in Xenopus laevis oocytes by two-electrode voltage clamp recording; type: cell-based; conditions: Oocyte
In short: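 Two-electrode voltage clamp on Xenopus laevis oocytes injected with human α5β3γ2 cDNA, recorded 2-4 days after injection. Expression checked with 3 mM GABA; oocytes with currents <0.3 μA rejected. A GABA EC20 was determined per oocyte. Compound applied at a single concentration near 100× Ki. Efficacy (%) = (current with compound/control EC20 current × 100) − 100.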

[4] = target: T2, GABA-A receptor; alpha-5/beta-3/gamma-2 (Homo sapiens); assay: Efficacy for human GABA-A receptor alpha-5-beta-3-gamma-2 subunits expressed in mammalian fibroblast L(tk-)cells; type: cell-based
[5] = target: GABA-A receptor; alpha-2/beta-3/gamma-2 (Homo sapiens) (UniProt P18507+P28472+P47869); assay: Efficacy for human GABA-A receptor alpha-2-beta-3-gamma-2 subunits expressed in mammalian fibroblast L(tk-)cells; type: cell-based
[6] = target: GABA-A receptor; alpha-3/beta-3/gamma-2 (Homo sapiens) (UniProt P18507+P28472+P34903); assay: Efficacy for human GABA-A receptor alpha-3-beta-3-gamma-2 subunits expressed in mammalian fibroblast L(tk-)cells; type: cell-based
[7] = target: T3, Gamma-aminobutyric acid receptor subunit alpha-5 (Homo sapiens) (UniProt P31644); assay: Binding selectivity for GABA-A alpha5 subunit over GABA-A alpha1,alpha2 or alpha3 subunit receptors
T3 sequence (whole entry): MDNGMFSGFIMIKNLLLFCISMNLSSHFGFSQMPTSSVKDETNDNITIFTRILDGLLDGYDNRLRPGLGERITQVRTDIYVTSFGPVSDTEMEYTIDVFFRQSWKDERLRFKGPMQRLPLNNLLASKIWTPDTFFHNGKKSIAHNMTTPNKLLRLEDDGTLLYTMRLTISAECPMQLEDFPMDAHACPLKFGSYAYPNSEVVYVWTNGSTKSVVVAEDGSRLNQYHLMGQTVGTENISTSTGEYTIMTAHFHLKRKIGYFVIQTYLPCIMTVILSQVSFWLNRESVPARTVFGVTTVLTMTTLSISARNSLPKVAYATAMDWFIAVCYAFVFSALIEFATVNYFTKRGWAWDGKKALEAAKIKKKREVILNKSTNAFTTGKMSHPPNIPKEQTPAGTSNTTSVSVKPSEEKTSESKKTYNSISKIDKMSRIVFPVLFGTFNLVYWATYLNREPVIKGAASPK
In short: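 Ki from [3H]Ro 15-1788 displacement at human recombinant α1, α2, α3 or α5 with β3γ2 receptors in L(tk-) cell membranes. […] Ki is geometric mean ± SEM of three determinations, and the ratio is taken against the α5 Ki.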

[8] = target: GABA-A receptor; anion channel; assay: Binding affinity for GABA-A Benzodiazepine receptor; type: protein-complex assay
In short: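 Displacement of [3H]Ro 15-1788 binding from harvested L(tk-) cells stably expressing human recombinant GABA-A receptors with β3 and γ2 subunits plus α1, α2, α3 or α5. […] Ki given as geometric mean ± SEM of three independent determinations.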

[9] = target: T3, Gamma-aminobutyric acid receptor subunit alpha-5 (Homo sapiens); assay: Binding selectivity for human gamma-aminobutyric-acid A receptor alpha-5 over GABA A alpha1,alpha2 and alpha-3 receptors

**Q.** How did the Efficacy [1] turn out when CC1(C)CC(=O)c2c(SCCO)sc(-c3nccs3)c2C1 was run?
**A.** -21%

**Q.** What about the Occupancy [2] of the same compound?
**A.** 91%

**Q.** What about the Efficacy [3] of the same compound?
**A.** -38

**Q.** And the Efficacy [4]?
**A.** -51%

**Q.** And the Efficacy [5]?
**A.** -1%

**Q.** And the Efficacy [6]?
**A.** -3%

**Q.** And the Selectivity [7]?
**A.** 13

**Q.** How did the Ki [8] turn out when CC(=O)c1cc2c(s1)CCCC1=C2NN(c2ccc(Cl)cc2)C(=O)C1 was run?
**A.** 4.2 nM

**Q.** Which results are given for CCc1c(C(=O)OC)ncc2[nH]c3cc(OC)c(OC)cc3c12?
**A.** Selectivity [9]: 6; Efficacy [1]: -71%; Efficacy [3]: -34; Efficacy [5]: -53%

— ChEMBL document CHEMBL1144999, “Identification of a novel, selective GABA(A) alpha5 receptor inverse agonist which enhances cognition” (J Med Chem, 2003)
